System: MS2 coat protein
Test: apparent Kd, MS2 coat protein; higher = weaker binding; RNA-MaP array; FMN 200 µM where present
Summary of the method: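 On Illumina sequencing-chip clusters, designs were transcribed by stalled E. coli RNA polymerase and titrated with SNAP-549-labelled MS2 coat protein (0.7 or 1.5 nM, doubling to 3 µM), without and then with constant ligand, in 100 mM Tris-HCl pH 7.5, 80 mM KCl, 4 mM MgCl2, BSA, DTT, yeast tRNA and Tween-20. Apparent Kd is the median of filtered per-cluster curve fits to green signal normalised to red-channel RNA signal and control-cluster median Fmax.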

[1] = designed as: ON switch for flavin mononucleotide, no ligand
[2] = ligand present: flavin mononucleotide, designed as: ON switch for flavin mononucleotide
[3] = designed as: OFF switch for flavin mononucleotide, no ligand
[4] = ligand present: flavin mononucleotide, designed as: OFF switch for flavin mononucleotide

| Sequence | apparent Kd [1] | apparent Kd [2] | apparent Kd [3] | apparent Kd [4] |
| --- | --- | --- | --- | --- |
| UAGCGCUGUCGAGAGGAUAUGCGGUGAUGGACAUGAGGAUCACCCAUGUUAGCGAUAGCAUUACGGUAGAAGGCUCUACAGCUGC | 0.0276 µM | 0.0136 µM |  |  |
| UAGCUUGACGCAGGAUAUCCAAGGCUGAAAUGAGGAGAAGGGCGCCAAACAUGAGGAUCACCCAUGUAUUAUGCAGGGUCCUCG |  |  | 0.302 µM | 0.152 µM |
| UAGUACUAGGGAGGAUAUGGGAAGAUACAUGAGGAUCACCCAUGUUUAAGAAUGCCGAGAGGCAACUAGAAGGCCCUAGUACCU | 0.463 µM | 0.0192 µM |  |  |
| UAGUAUAAGGGCAUUAAACAUGAGGAUCACCCAUGUACGAUAGAGGAUAUGCAUUUCAGUUGAGAGUAGAAGGUUAGAGAAGGG |  |  | 0.0445 µM | 0.0463 µM |
| UAGUAUAAGGGCAUUAAACAUGAGGAUCACCCAUGUACGAUAGAGGAUAUGCAUUUCAGUUUAGAGUAGAAGGUUAGAGAAUAU |  |  | 0.0391 µM | 0.0474 µM |
| UAGUGAUUGCAAGGAUAUGCUUGUGUUUUAUUUUUUUUAAUAUCUAACAUGAGGAUCACCCAUGUGCAGAAGGUGCUUGAUUUG | 0.0478 µM | 0.0488 µM |  |  |
| UAUAAUUAGUAGAAGGACGGAGAGUAAGAAGUCGUAGGAUAUACAUAAGACAUGAGGAUCACCCAUGUGUGUAUGUUGGGUAGG |  |  | 0.00676 µM | 0.0067 µM |
| UAUAUAAUAAGAGCUGGACUUCAAACAUGAGGAUCACCCAUGUAGGAUAUCAGCACGAUAAGUGCUGAGAAGGACAACCAGCUC |  |  | 0.0165 µM | 0.0168 µM |
| UAUAUAAUAAGAGCUGGCUCUAAAACAUGAGGAUCACCCAUGUAGGAUAUCAGCACGAUAAGUGCUGAGAAGGACAACCAGCUC |  |  | 0.0163 µM | 0.0173 µM |
| UAUAUAUAGUAAGGAUAUGUAUAUAUUUUAUCAACAGAAGGUACUGACAUGAGGAUCACCCAUGUUUUAGUGUGGGCAUGUAGA |  |  | 0.0687 µM | 0.0708 µM |
| UAUAUAUAGUAAGGAUAUGUAUCUAUUUUAUAAACAGAAGGUACUGACAUGAGGAUCACCCAUGUUUUAGUGUGGGCAUGUAGA |  |  | 0.0922 µM | 0.114 µM |
| UAUAUUUAUGUAGGAUAUGGUCUAUAAAAUAGACCAGAAGGACAUGAGGAUCACCCAUGUAUGAAAUUCCAUAAUUGCCGUGUA |  |  | 0.0114 µM | 0.0114 µM |
| UAUCCGCUAGGAUAUACUAUAUUGUCCUCGUGAGUGAUGCUACAUGAGGAUCACCCAUGUAGAAGGAGCGCGUG |  |  | 0.0273 µM | 0.0307 µM |
| UAUCCGUCAGUAGGAUAUAUGCCGAGUCAUUGCAUAGAAGGACUGACAUGAGGAUCACCCAUGUCAGAUUGCGCUGGUCUUCCG |  |  | 0.00624 µM | 0.00668 µM |
| UAUCGCAGUGCAGGAUAUCCAAGGUUUGGCGAAGGAGAAGGGCACGCGACAUGAGGAUCACCCAUGUAAAGUGUGGCGUCCUCU |  |  | 0.116 µM | 0.0622 µM |
| UAUCGGGUGCGACUCGCAAGAGGGACAGAAGGCCAUCGACAUGAGGAUCACCCAUGUAACGAAAUGGAGGAUAUGUCUGGUCGA | 0.0275 µM | 0.00565 µM |  |  |
| UAUGAGCGAGGAUAUGCUUGGGACGUCGUUCUUGCGGCGAGACAUGAGGAUCACCCAUGUAGAAGGCGCGAGCG |  |  | 0.0184 µM | 0.0185 µM |
| UAUGGUAAAGUCAGGAUAUACGUACGUCGUUCUAGGUAGAAGGGACAUGAGGAUCACCCAUGUAUGGUAGUGUU |  |  | 0.09 µM | 0.0889 µM |
| UAUGUAUUCGUAGGAUAUCCGUCGCCACCGUGUGGAGAAGGACGAACAUGAGGAUCACCCAUGUAUCAUGGUGUAGACAAUUUU |  |  | 0.077 µM | 0.135 µM |
| UAUGUUGUUGUGAGGAUAUACUUAGUUUGACCGUAGUAGAAGGCACAUGAGGAUCACCCAUGUAGAUGCUUGGU |  |  | 0.00575 µM | 0.0108 µM |
| UAUGUUGUUGUGAGGAUAUACUUUGUUUGGUCGUAGUAGAAGGCACAUGAGGAUCACCCAUGUAGAUUUUUGGU |  |  | 0.0194 µM | 0.0248 µM |
| UAUUAAACAUAGGAUAUCGAAUAAAUCAUUUAACGAGAAGGAUGAACAUGAGGAUCACCCAUGUGGUAUCAUGG |  |  | 0.246 µM | 0.256 µM |
| UAUUAGAUCCGAGGAUAUCCUUAUUAGAAACAUGAGGAUCACCCAUGUAAAGGGAAUUAUUUGUAGGAGAAGGCGGAUUUAGUU | 0.0675 µM | 0.0529 µM |  |  |
| UAUUAUUGCAAGGAUAUGCUUUUUAUUUCUUUUGCAGAAGGUGCAACAUGAGGAUCACCCAUGUUUCCGGGUAU |  |  | 0.0197 µM | 0.0289 µM |
| UAUUGAUAAUAUUUUCACAUGAGGAUCACCCAUGUCGCUCGACAGGAUAUAUUUUAUUUGUUUAAGUAGAAGGGUCGCAGAUUU | 0.143 µM | 0.109 µM |  |  |
| UAUUUAAGAGGAUAUACAUGAGGAUCACCCAUGUGUGUCUAUACGCGUGAUUUUUCAUGUAGAAGGCUUGGGUA |  |  | 0.16 µM | 0.0605 µM |
| UAUUUACAUGAGGAUCACCCAUGUUAGGAUAUGUUUCUAUCGUCGAAAGAUGAUAUUUGCAGAAGGGACUUUAU |  |  | 0.0276 µM | 0.0251 µM |
| UCACGGGACUAAGGAUAUACAUGAACUAUUAUUGUAGAAGGUAGAAUGUUAGCUUAUACACUAAACAUGAGGAUCACCCAUGUA |  |  | 0.0365 µM | 0.0328 µM |

| Sequence | apparent Kd [1] | apparent Kd [2] | apparent Kd [3] | apparent Kd [4] |
| --- | --- | --- | --- | --- |
| UCACGGUAUGUAGGAUAUGCAUAGCAUUGCUAUGCAGAAGGACAUGAGGAUCACCCAUGUAUGUAUUCCAUACUAUUCCCGUGU |  |  | 0.00618 µM | 0.00609 µM |
| UCAGGAGUCACAGGAUAUCCGGCGUAGCACACAGGAGAAGGGUGAUCACGAGCACAUGAGGAUCACCCAUGUGACAUUUGUGAG | 0.0404 µM | 0.0507 µM |  |  |
| UCAGUAGAGUCAGGAUAUACCGAAAAGAAUCCUCACAUGAGGAUCACCCAUGUAGAAGGGACUCUACUGUAAGUCGGAAACGAC |  |  | 0.0918 µM | 0.868 µM |
| UCAUACUUUCGAGGAUAUCGGUUAACAUAUUAACGAGAAGGCGAUAUAUUGUUUAAUCUUAUAAACAUGAGGAUCACCCAUGUA | 0.0339 µM | 0.0254 µM |  |  |
| UCAUAUUUACAAGGAUAUCAAUUGAAUAAACAUCGGACAUGAGGAUCACCCAUGUGAAAGUAUGGUGAGAAGGUGUAUUGUCGG | 0.217 µM | 0.154 µM |  |  |
| UCAUCAACGGGCGGGUCGGUUGGACAUGAGGAUCACCCAUGUAGAAGGACCGGUGGACUCCGCCGGUAGGAUAUACAUUUGGUG |  |  | 0.0416 µM | 0.0301 µM |
| UCAUGAAGGGCAGGAUAUGGACAUGAGGAUCACCCAUGUACAUGGGAUAAUAUACUAAAUUAAUACUAGAAGGGUUACAUAAAU |  |  | 0.0372 µM | 0.0246 µM |
| UCAUUAGCGGGCGGAUCGGUUGGACAUGAGGAUCACCCAUGUAGAAGGACCGGUGGAUUCCGGCGGUAGGAUAUACAUUUGGUG |  |  | 0.0127 µM | 0.0198 µM |
| UCAUUGAUUGUGAGGAUAUCGAUGUGAUGGUUUGUCGAGAAGGCACAUGAGGAUCACCCAUGUUUGUUUGGGCU |  |  | 0.494 µM | 0.253 µM |
| UCAUUUAUUACAGGAUAUAUUAGUAUACAGUUGUUUGGUUAUUACAUAUUAAUAGAAGGGUAGAACAUGAGGAUCACCCAUGUA | 0.234 µM | 0.119 µM |  |  |
| UCAUUUCUGUAAGGAUAUAUAAACAUGACGAUACAUGAGGAUCACCCAUGUGUAGAAGGUACAAAUACAUAUAAUGCAAUGUUC |  |  | 0.0148 µM | 0.0129 µM |
| UCAUUUUACACAGGAUAUACUCAUAUACAGUUGUUUGGCUCUUACAUGUUAGUAGAAGGGUGCAACAUGAGGAUCACCCAUGUA | 0.621 µM | 0.25 µM |  |  |
| UCCAGAUCGCGAGGUAGGAGUAGCAGAAGGCGACCGGUGCCAGAUGACAUGAGGAUCACCCAUGUCGAGGAUAUGCUACAGAAU |  |  | 0.00649 µM | 0.0132 µM |
| UCCAUGUUAGGAUAUUACAUGCAGGCUGUAACACGCCGGUGUAAGAAGGAACAUGAGGAUCACCCAUGUGUCGU |  |  | 0.068 µM | 0.137 µM |
| UCCGCAAGUGAAGGAUAUACGGCUGAAGAGCCAGUAGAAGGUCACAUGAGGAUCACCCAUGUCUACCGCUACGAGAUAUUACAA |  |  | 0.0191 µM | 0.0595 µM |
| UCCUCACAUGAGGAUCACCCAUGUUAGGAUAUCUCGGUGCCCUGCAGGCAGUGGCACCAGAGAAGGAACGUGCA |  |  | 0.0212 µM | 0.0221 µM |
| UCCUUCUGUUGAGGAUAUGUAAGACAGCGGCUGCUAUUACGGCACGCUGAUACAGAAGGCAACAUGAGGAUCACCCAUGUUCAA |  |  | 0.0241 µM | 0.189 µM |
| UCCUUGUCCUGAGGAUAUCCGUGGUUACCGAAAGGAGAAGGCAGGACAUGAGGAUCACCCAUGUACCCAGAAAACGUGCAGAGA |  |  | 0.0593 µM | 0.467 µM |
| UCCUUGUCCUGAGGAUAUCCGUGGUUACCUAAAGGAGAAGGCAGGACAUGAGGAUCACCCAUGUACCCAGAAAACGUGCAGAGU |  |  | 0.234 µM | 0.126 µM |
| UCGAACUUUCGUGUAAUUCGCACAUGAGGAUCACCCAUGUACGAGGAUAUGUACCUAAACGGCUAACAGAAGGCGUACUGGGCA |  |  | 0.17 µM | 0.106 µM |
| UCGAGGUCAGGAUAUACAUGAGGAUCACCCAUGUGGAAGUAAGGUAGGAGAAGAGUAGGUAGAAGGGACGAGAG |  |  | 0.0426 µM | 0.0357 µM |
| UCGAGUCAUGAGAAGGGUUGAUGUUACAUGAGGAUCACCCAUGUCAUGGGCAGGAUAUCAUUGACACGACUGUACCUCUCUUAC | 0.254 µM | 0.112 µM |  |  |
| UCGAUAAGGAGAGGAUAUGGACAUGAGGAUCACCCAUGUACAUGGGAAUAUAUACUGAAUUUUUACUAGAAGGCUUACAUAAAU |  |  | 0.0147 µM | 0.0124 µM |
| UCGCGGGUGCAGAAGGGAUAGGCCUAUUGUCGUGGUGUCCAAACUUAACAUGAGGAUCACCCAUGUCAGGAUAUGCCCACGCGA |  |  | 0.0739 µM | 0.117 µM |
| UCGCUGCGAGGAUAUACAUGAGGAUCACCCAUGUACGGGUCCGGGUUUGAGUUGAUGAGUAGAAGGCGCAGUGA |  |  | 0.0947 µM | 0.0861 µM |
| UCGCUGCGAGGAUAUACGUUCGCGCGCUUUCGUUUGCGCGUACAUGAGGAUCACCCAUGUAGAAGGCGCGCUGC |  |  | 0.0164 µM | 0.0155 µM |
| UCGCUUGAAGGAUAUACGAUUCGUUGUGUUCGUGUCACCUGACAUGAGGAUCACCCAUGUAGAAGGUCACGCAG |  |  | 0.0186 µM | 0.0246 µM |

Reference: the EternaBench riboswitch data
